In ChEMBL document CHEMBL1158067, “Phenolic glycosides with antioxidant activity from the stem bark of Populus davidiana” (J Nat Prod, 2006):

Assay: ABTS radical scavenging activity assessed as Trolox equivalent antioxidant capacity index
Type: physicochemical
How it was run: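 ABTS radical cation generated from 7 mM ABTS in water plus potassium persulfate (final 2.45 mM), held in the dark at room temperature for 16 h, then diluted with water to A734 0.700 ± 0.020. Diluted radical mixed with compound or Trolox standard in MeOH (final 0–20 µM), kept at ambient temperature. A734 read exactly 6 min after mixing, solvent blanks included. Compounds were dosed to give 10–80% inhibition. Percent absorbance decrease was plotted against concentration and referenced to Trolox.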
`O=C(/C=C/c1ccc(O)c(O)c1)OCc1ccccc1O[C@@H]1O[C@H](CO)[C@@H](O)[C@H](O)[C@H]1O` [POPULOSIDE] gave an Activity of 1.67.
In the case of `O=C(O)/C=C/c1ccc(O)c(O)c1` [CAFFEIC ACID], the Activity is reported as 1.98.
Molecule `O=C(OCc1cc(O)ccc1O[C@@H]1O[C@H](CO)[C@@H](O)[C@H](O)[C@H]1O)c1ccccc1` [SALIREPOSIDE] has an Activity of 1.01.
In the case of `O=C(O[C@H]1[C@H](Oc2ccccc2CO)O[C@H](CO)[C@@H](O)[C@@H]1O)c1ccccc1` [TREMULDIN], the Activity is reported as 0.24.
Molecule `O=C(/C=C/c1ccc(O)cc1)OCc1ccccc1O[C@@H]1O[C@H](CO)[C@@H](O)[C@H](O)[C@H]1O` [POPULOSIDE B] has an Activity of 1.13.
`Cc1cc(C(C)(C)C)c(O)c(C(C)(C)C)c1` [BUTYLATED HYDROXYTOLUENE] showed an Activity of 0.8.
`O=C(/C=C/c1ccc(O)cc1)O[C@@H]1O[C@H](CO)[C@@H](O)[C@H](O)[C@H]1O` gave an Activity of 0.78.
`OCc1ccccc1O[C@@H]1O[C@H](CO)[C@@H](O)[C@H](O)[C@H]1O` [SALICIN] showed an Activity of 0.21.
In the case of `O=C(/C=C/c1ccc(O)cc1)O[C@H]1[C@H](OC2CCCCC2O)O[C@H](CO)[C@@H](O)[C@@H]1O` (some centres not stated) [GRANDIDENTATIN], the Activity is reported as 1.27.
For `COc1cc(/C=C/C(=O)OCc2ccccc2O[C@@H]2O[C@H](CO)[C@@H](O)[C@H](O)[C@H]2O)ccc1O` [POPULOSIDE C], the Activity was 1.55.
With `O=C(O[C@H]1[C@H](Oc2ccccc2COC(=O)C2(O)C=CCCC2=O)O[C@H](CO)[C@@H](O)[C@@H]1O)c1ccccc1` (some centres not stated) [TREMULACIN] the Activity was 0.12.
`O=C(/C=C/c1ccc(O)cc1)OCc1cc(O)ccc1O[C@@H]1O[C@H](CO)[C@@H](O)[C@H](O)[C@H]1O` [POPULOSIDE A] showed an Activity of 2.07.
